Screening data: PubChem, several laboratories
An excerpt weighted towards active compounds, which were near 1.4% of everything screened.
STAT1 inh-1: STAT1 signaling inhibitors, primary screen, cell-based, HTS, luciferase reporter | NIH 3T3 STAT1-luciferase reporter, IFN-gamma, luminescence | inhibition, % at 5.5 µM | hit rate 0.35% among 200,000;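 active = inhibition above a set limit, the mean inhibition across all tested compounds plus 3 SD, cut at about 34% in these data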;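 note: 0% = IFN-gamma with DMSO and 100% = IFN-gamma with 300 µM nifuroxazide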
Platelet DG rel: inhibitors of platelet dense granule secretion, primary screen, cell-based, MLPCN, human platelets. human platelet-rich plasma, SFLLRN dense granule ATP release, luminescence. inhibition, %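 (compounds screened at 7.5 µM in platelet-rich plasma)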. hit rate 0.22% among 300,000;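 active = mean replicate score, as percent of positive control, at or above 50; inconclusive = mean below 50 but at least one replicate at or above 50; inactive = mean and every replicate below 50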
STAT3 inh: IL-6 driven STAT3 reporter inhibitors, primary screen, U3A cells, luciferase, luminescence, MLSCN library | IL-6 STAT3-luciferase reporter; host cell line lacks STAT1 | inhibition, % at 5.5 µM | hit rate 0.89% among 190,000 | AID 862, 2007;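 active = inhibition above the mean inhibition across all screened compounds plus 3 SD, cut at about 44% in these data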;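 note: 0% = DMSO only wells and 100% = 100 µM nifuroxazide control wells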
STAT3 activator: IL-6 driven STAT3 reporter potentiators, primary screen, U3A cells, luciferase, luminescence, MLSCN library | AID 871, 2007 | activation (% of control), % at 5.6 µM | hit rate 0.91% among 190,000 | IL-6 STAT3-luciferase reporter; 100% = signal with IL-6 EC80 alone;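 active = activation above the screen-wide mean of compound activation plus 3 SD, cut at about 130% in these data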;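 note: 0% = background luminescence of wells with medium and substrate only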
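Test system: STAT3-luciferase reporter U3A cells; Detection: reporter luminescence signal; Times: 1 h compound pre-exposure, 6 h IL-6 stimulation, 37 °C; Benchmarks: IL-6-only high control; Also added: IL-6 stimulus at 33 ng/mL final.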
PERK inh: block of dimerizer-induced PERK translation repression, primary screen, PERK inhibitor project, CHO PERK-DD cells, SEAP luminescence, HTS; inhibition, % at 5.6 µM; CHO PERK-DD fusion, SEAP luminescence translation reporter; AID 1416, 2008; hit rate 0.17% among 220,000;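 active = inhibition above the mean inhibition of all tested compounds plus 3 SD, set separately per screening campaign, cut at about 2.9% in these data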;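 note: PERK kinase domain activated by AP20187 dimerizer at 100 nM; 0% = DMSO with dimerizer and 100% = rapamycin at 8.4 µM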
Target sequence (Q9NZJ5 whole entry, looked up, the tested form may be a part): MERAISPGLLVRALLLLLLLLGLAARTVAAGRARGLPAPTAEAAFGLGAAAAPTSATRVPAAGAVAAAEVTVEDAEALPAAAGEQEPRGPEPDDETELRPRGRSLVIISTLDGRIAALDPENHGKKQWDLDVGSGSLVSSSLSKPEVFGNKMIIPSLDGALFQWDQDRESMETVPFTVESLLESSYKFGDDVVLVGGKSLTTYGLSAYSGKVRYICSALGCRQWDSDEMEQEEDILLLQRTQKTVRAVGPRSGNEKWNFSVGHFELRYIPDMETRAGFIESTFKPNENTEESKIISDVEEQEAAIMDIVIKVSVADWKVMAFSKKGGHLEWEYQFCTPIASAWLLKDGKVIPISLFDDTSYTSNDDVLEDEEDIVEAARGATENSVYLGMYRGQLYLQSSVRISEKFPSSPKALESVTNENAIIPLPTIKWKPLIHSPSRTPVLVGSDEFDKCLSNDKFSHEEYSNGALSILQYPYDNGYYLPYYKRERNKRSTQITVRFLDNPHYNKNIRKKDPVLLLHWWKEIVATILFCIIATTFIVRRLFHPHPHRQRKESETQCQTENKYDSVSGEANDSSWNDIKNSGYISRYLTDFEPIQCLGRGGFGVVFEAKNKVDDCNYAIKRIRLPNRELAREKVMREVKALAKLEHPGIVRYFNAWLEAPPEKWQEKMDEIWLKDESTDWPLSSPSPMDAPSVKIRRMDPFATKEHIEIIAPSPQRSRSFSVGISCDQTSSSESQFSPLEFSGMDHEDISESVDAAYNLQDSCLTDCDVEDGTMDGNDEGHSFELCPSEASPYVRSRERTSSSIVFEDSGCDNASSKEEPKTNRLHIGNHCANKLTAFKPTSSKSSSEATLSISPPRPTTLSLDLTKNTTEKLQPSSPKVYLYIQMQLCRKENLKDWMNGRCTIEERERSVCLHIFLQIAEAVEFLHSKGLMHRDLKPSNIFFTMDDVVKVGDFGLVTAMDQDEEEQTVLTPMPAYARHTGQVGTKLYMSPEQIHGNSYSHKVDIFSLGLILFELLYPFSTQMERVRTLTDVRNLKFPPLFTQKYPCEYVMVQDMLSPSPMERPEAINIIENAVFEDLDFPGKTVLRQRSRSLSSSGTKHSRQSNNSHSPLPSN
STAT1 inh-2: STAT1 signaling inhibitors, confirmation, cell-based, HTS, luciferase reporter. shares compounds with STAT1 inh-1. NIH 3T3 STAT1-luciferase reporter, IFN-gamma, luminescence. inhibition, % at 5.5 µM. hit rate 55% among 200;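 active = triplicate mean inhibition exceeding the hit cutoff computed for the primary STAT1 screen, cut at about 35% in these data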;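 note: 0% = DMSO with IFN-gamma and 100% = 300 µM nifuroxazide with IFN-gamma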
NFkB inh STAT1ct: NF-kB reporter inhibitors, TNF-alpha stimulated, counter-screen for STAT1 inhibitor project, cell-based, HEK293T, luciferase luminescence. hit rate 30% among 200. TNF-alpha induced. inhibition, % at 5.7 µM. AID 1303, 2008. shares compounds with STAT1 inh-1;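 active = inhibition above the mean of solvent-only control wells plus 3 SD of those wells, cut at about 15% in these data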;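 note: 0% = DMSO with TNF-alpha and 100% = MG-132 control with TNF-alpha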
STAT3 inh STAT1c: STAT3 reporter inhibition by STAT1 hits, counter-screen for STAT1 inhibitor project, U3A cells, luciferase, luminescence, triplicate. shares compounds with STAT1 inh-1. IL-6 STAT3 luciferase reporter; cells lacking STAT1. hit rate 20% among 200. inhibition, % at 5.7 µM;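 active = inhibition above the mean of solvent-only control wells plus 3 SD, set per campaign, cut at about 25% in these data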;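 note: 0% = IL-6 plus DMSO and 100% = IL-6 plus nifuroxazide control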
An asterisk follows results filed as active; ? = inconclusive; nt = no result shown.

SMILES	STAT1 inh-1	Platelet DG rel	STAT3 inh	STAT3 activator	PERK inh	STAT1 inh-2	NFkB inh STAT1ct	STAT3 inh STAT1c
COC(=O)CCS(=O)(=O)c1nc(-c2ccccc2)cc(C(F)(F)F)n1	38*	9	13	92	-2	42*	-14	4
COc1cc(C(=O)Nc2c(C)cc(C)cc2C)c(Br)c(OC)c1OC	-6	2	0	103	1	nt	nt	nt
CCOC(=O)N1CCN(C(=O)c2ccc(-n3c(=S)[nH]c4ccccc4c3=O)cc2)CC1	60*	10	20	86	0	48*	8	9
CCOC(=O)c1cc2c(=O)n3ccccc3nc2n(Cc2ccco2)c1=NC(=O)c1ccc(OC)cc1OC	60*	-21	23	83	0	22	10	25*
CC(=O)Nc1sc(N/N=C\c2ccco2)nc1-c1cccs1	-8	5	-20	119	-1	nt	nt	nt
O=C(OC1CCOC1=O)c1cc(-c2cccs2)nc2ccccc12 (stereo not drawn)	-1	0	-6	106	1	nt	nt	nt
COCC(C)NC(=O)CCS(=O)(=O)c1nc(-c2ccc(OC)cc2)cc(C(F)(F)F)n1 (stereo not drawn)	43*	-3	8	97	0	51*	-1	9
Cc1ccc(C(=O)N/C(=C/c2ccc(-c3ccc([N+](=O)[O-])cc3)o2)C(=O)NCCCN(C)C)cc1	nt	-10	nt	nt	nt	nt	nt	nt
O=C(Nc1ccccc1)/C(=C\c1ccc(F)cc1)NC(=O)c1ccco1	nt	2	nt	nt	nt	nt	nt	nt
Cc1ccc(N2CCN(C(=O)c3nn(C)c4c3CS(=O)(=O)c3ccccc3-4)CC2)c(C)c1	nt	-12	nt	nt	nt	nt	nt	nt
CCOC(=O)CCS(=O)(=O)c1nc(-c2ccccc2)cc(C(F)(F)F)n1	40*	?	8	96	0	45*	0	0
CCOC(=O)N1CCN(C(=O)c2ccc3c(=O)n(-c4ccccc4F)c(=S)[nH]c3c2)CC1	40*	1	17	89	1	13	-12	0
Cc1cccc(N(Cc2ccccc2)C(=O)CCl)c1	35*	-5	37	72	0	29	12	29*
Cc1ccc(/C=C2\SC(=S)N(CCCC(=O)Nc3ccccn3)C2=O)cc1	38*	-1	43	65	1	40*	44*	46*
CC1=NN(c2nc(-c3ccccc3)cs2)C(=O)C1N=Nc1ccccc1 (stereo not drawn)	-15	-1	25	87	1	nt	nt	nt
N=c1c2c(n(Cc3ccc(F)cc3)c3c1CCC3)CCCC2	9	-3	25	82	1	nt	nt	nt
CCOC(=O)N1N=C(c2ccc(OC)cc2)CC1(O)C(F)(F)F (stereo not drawn)	-19	-5	13	90	0	nt	nt	nt
O=C(c1ccco1)N1CCN(c2ccc(Cl)c(Cl)c2)CC1	-6	-19	8	97	0	nt	nt	nt
CC(C)(C)c1nc2c(Br)cc(Br)cc2c(=O)o1	-4	-7	-5	103	-1	nt	nt	nt
CCN(CC)S(=O)(=O)c1ccc(N2CCOCC2)c(NC(=O)c2cc(-c3ccccn3)nc3ccccc23)c1	66*	13	17	92	0	46*	-3	19
Cc1ccc(C(=O)NC(=S)Nc2ccc(-c3ccc(CO)o3)cc2)cc1	64*	-5	7	95	1	26	-8	-2
N#Cc1ccc(COC(=O)c2ccc3c(c2)OCO3)cc1	nt	-13	nt	nt	nt	nt	nt	nt
COc1ccc(-n2c(SCc3cccnc3)nc3c(c2=O)SCC3)cc1OC	45*	6	8	94	0	35*	10	-23
CC(C)(C)C1CCc2c(sc(NC(=O)c3cccs3)c2C(N)=O)C1 (stereo not drawn)	54*	0	8	94	0	-58	-6	-21
CS(=O)(=O)Nc1ccc(C2=NN(C(=O)c3ccco3)C(c3cccc(F)c3)C2)cc1 (stereo not drawn)	56*	-13	20	91	0	29	-10	13
SMILES	STAT1 inh-1	Platelet DG rel	STAT3 inh	STAT3 activator	PERK inh	STAT1 inh-2	NFkB inh STAT1ct	STAT3 inh STAT1c
O=C(O)C(Cc1ccccc1)N=Cc1c(O)c2ccccc2oc1=O (stereo not drawn)	41*	1	10	95	1	19	-5	-24
CC(=O)Nc1cc2ccccc2oc1=O	-10	-4	4	98	0	nt	nt	nt
COc1cc(C(=O)OCC(=O)Nc2sccc2C(N)=O)cc(OC)c1OC	42*	-12	28	80	0	-4	0	6
O=C(NNC(=O)c1cccc(S(=O)(=O)N2CCc3ccccc32)c1)c1ccccc1	35*	-2	18	91	0	36*	5	20
c1coc(CNc2ncnc3sc4c(c23)CCCCC4)c1	-1	-5	8	98	0	nt	nt	nt
Cc1cc(=O)n2nc(N3CCCC(C(=O)NCc4ccc(F)cc4)C3)sc2n1 (stereo not drawn)	nt	2	nt	nt	nt	nt	nt	nt
COc1ccc(CN2C(=NC(=O)C3CC3)SC3CS(=O)(=O)CC32)cc1 (stereo not drawn)	nt	-3	nt	nt	nt	nt	nt	nt
CC1(C)Cc2c(ccc3ccccc23)C2=C(C(=O)N3CCCC3)C(=O)C(=O)N21	41*	7	6	96	1	41*	5	0
FC(F)(F)c1cc(NC2CCCCC2)ccn1	nt	-11	nt	nt	nt	nt	nt	nt
CCOc1ccccc1NC(=S)NCCc1ccccc1	6	4	13	93	2	nt	nt	nt
Cc1cc(NC(=O)C2CCCCC2)ccc1NC(=O)c1ccccc1Cl	3	-3	17	88	-1	nt	nt	nt
COc1ccc(-c2cc(C(F)(F)F)nc(S(=O)(=O)CCCC(=O)Nc3cccnc3Cl)n2)cc1OC	44*	nt	4	99	1	38*	5	-8
O=C(O)CSc1nnc(NC(=O)c2ccc3c(c2)OCO3)s1	38*	2	21	91	2	27	20*	17
O=C(CN1C(=O)NC2(CCCC2)C1=O)Nc1cccc(Cl)c1Cl	nt	1	nt	nt	nt	nt	nt	nt
Cc1ccc(Sc2ncccc2NC(=O)c2ccccc2Cl)cc1	nt	5	nt	nt	0	nt	nt	nt
Cc1nc(N)nc(N)c1/C=C/C(C)(C)c1ccc(Cl)cc1	38*	-1	39	69	1	38*	28*	40*
